ChEMBL document CHEMBL4364321, “Expedient assembly of Oligo-LacNAcs by a sugar nucleotide regeneration system: Finding the role of tandem LacNAc and sialic acid position towards siglec binding” (Eur J Med Chem, 2019)
pKd: −log10 of the molar value. Activity calls are given as the source filed them. No cut-off for these calls is given here.

Tests used:
[1] = molecular target: B-cell receptor CD22 (Homo sapiens) (UniProt P20273); test: Binding affinity to recombinant human Fc-fused siglec-2 by fluorescence based glycan microarray analysis
Method in brief: (§1)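 Azidoglycans CuAAC-coupled onto alkyne-modified glass (10% zwitterionic silane mix), five replicate spots each, remaining alkynes capped with azido-ethylene glycol. Slides blocked 0.5 h in 3% BSA/PBS, then probed 1 h at rt with Fc-Siglec (10 µg/mL) premixed 1:1 with Fc-specific anti-human IgG-Cy3 (10 µg/mL) in PBS/0.1% BSA. After PBST washes, Cy3 fluorescence was scanned and averaged over replicates.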

[2] = molecular target: Sialic acid-binding Ig-like lectin 9 (Homo sapiens) (UniProt Q9Y336); test: Binding affinity to recombinant human Fc-fused siglec-9 by fluorescence based glycan microarray analysis; method in brief: as §1
[3] = molecular target: T1, Sialic acid-binding Ig-like lectin 14 (Homo sapiens) (UniProt Q08ET2); test: Binding affinity to recombinant human Fc-fused siglec-14 by fluorescence based glycan microarray analysis; method in brief: as §1
T1 sequence (whole entry): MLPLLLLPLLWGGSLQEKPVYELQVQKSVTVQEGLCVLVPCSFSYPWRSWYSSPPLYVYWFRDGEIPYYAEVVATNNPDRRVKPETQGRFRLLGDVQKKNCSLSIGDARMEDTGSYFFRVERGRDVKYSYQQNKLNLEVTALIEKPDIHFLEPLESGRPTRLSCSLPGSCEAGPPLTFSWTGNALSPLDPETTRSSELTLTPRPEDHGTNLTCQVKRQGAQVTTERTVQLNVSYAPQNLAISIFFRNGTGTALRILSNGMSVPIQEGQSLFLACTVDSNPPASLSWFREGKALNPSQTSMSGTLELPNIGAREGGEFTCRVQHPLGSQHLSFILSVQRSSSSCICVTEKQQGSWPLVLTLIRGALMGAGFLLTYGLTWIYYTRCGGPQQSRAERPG

[4] = molecular target: T2, Sialic acid-binding Ig-like lectin 7 (Homo sapiens, UniProt Q9Y286); test: Binding affinity to recombinant human Fc-fused siglec-7 after 1 hr by fluorescence based glycan microarray analysis
Method in brief: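 Surface KD determination on the same glycan microarray. Fc-Siglec-7 was applied at 0.735–588 nM (13 concentrations) for 1 h at rt and washed with PBST, then detected with anti-human IgG-Cy3 (10 µg/mL) for 0.5 h. Fluorescence was plotted against Siglec concentration and fitted to y = Bmax·x/(KD + x).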

[5] = molecular target: T2, Sialic acid-binding Ig-like lectin 7; test: Binding affinity to recombinant human Fc-fused siglec-7 expressed in CHO cells measured over 180 secs; format: cell-based
[6] = molecular target: T2, Sialic acid-binding Ig-like lectin 7; test: Binding affinity to recombinant human Fc-fused siglec-7 by fluorescence based glycan microarray analysis; method in brief: as §1
[7] = molecular target: T3, Sialic acid-binding Ig-like lectin 15 (Homo sapiens) (UniProt Q6ZMC9); test: Binding affinity to recombinant human Fc-fused siglec-15 by fluorescence based glycan microarray analysis; method in brief: as §1
T3 sequence (whole entry): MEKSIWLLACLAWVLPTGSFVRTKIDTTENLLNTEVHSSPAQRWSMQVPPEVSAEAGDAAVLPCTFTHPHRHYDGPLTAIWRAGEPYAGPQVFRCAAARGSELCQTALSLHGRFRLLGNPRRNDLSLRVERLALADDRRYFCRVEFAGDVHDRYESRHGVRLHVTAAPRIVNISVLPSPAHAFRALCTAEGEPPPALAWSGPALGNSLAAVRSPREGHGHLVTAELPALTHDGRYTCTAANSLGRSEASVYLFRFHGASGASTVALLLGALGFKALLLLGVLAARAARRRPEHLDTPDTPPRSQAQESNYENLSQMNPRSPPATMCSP

Sequence of B-cell receptor CD22 (Homo sapiens) (P20273 whole entry, the tested form may be a part): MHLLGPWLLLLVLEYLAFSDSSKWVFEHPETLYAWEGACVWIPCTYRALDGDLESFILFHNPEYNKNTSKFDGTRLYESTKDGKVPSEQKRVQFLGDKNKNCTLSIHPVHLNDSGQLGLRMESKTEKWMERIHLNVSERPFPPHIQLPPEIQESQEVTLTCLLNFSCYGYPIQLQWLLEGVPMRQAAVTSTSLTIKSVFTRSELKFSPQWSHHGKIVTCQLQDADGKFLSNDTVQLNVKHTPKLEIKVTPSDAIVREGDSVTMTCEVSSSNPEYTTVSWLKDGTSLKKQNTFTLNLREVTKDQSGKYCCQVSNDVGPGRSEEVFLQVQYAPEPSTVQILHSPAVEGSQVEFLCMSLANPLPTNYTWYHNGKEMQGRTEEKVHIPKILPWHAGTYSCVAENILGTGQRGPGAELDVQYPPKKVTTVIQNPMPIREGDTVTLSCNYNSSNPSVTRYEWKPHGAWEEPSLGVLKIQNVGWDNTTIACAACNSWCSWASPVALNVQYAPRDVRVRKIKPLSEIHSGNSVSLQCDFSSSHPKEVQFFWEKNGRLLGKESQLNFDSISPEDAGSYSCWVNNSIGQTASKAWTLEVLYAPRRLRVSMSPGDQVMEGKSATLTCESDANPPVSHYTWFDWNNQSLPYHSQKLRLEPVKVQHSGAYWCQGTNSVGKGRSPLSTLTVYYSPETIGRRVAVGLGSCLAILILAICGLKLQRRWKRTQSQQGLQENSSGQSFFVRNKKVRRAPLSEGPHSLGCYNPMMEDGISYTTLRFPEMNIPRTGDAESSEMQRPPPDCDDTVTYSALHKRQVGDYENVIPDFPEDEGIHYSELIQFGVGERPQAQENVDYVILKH
Sequence of Sialic acid-binding Ig-like lectin 9 (Homo sapiens) (Q9Y336 whole entry, the tested form may be a part): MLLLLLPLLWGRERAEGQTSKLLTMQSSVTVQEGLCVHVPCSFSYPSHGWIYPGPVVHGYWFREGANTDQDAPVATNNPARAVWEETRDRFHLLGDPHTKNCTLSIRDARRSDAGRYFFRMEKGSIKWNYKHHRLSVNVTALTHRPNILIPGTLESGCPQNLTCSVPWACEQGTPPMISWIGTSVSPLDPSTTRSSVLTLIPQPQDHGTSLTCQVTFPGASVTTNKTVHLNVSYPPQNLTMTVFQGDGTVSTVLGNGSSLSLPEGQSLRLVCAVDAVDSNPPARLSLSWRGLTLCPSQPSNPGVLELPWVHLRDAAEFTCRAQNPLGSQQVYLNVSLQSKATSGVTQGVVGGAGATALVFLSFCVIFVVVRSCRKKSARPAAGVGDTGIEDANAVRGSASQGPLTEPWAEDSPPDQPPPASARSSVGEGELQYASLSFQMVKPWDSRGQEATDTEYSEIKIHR
T2 sequence (Q9Y286 whole entry, the tested form may be a part): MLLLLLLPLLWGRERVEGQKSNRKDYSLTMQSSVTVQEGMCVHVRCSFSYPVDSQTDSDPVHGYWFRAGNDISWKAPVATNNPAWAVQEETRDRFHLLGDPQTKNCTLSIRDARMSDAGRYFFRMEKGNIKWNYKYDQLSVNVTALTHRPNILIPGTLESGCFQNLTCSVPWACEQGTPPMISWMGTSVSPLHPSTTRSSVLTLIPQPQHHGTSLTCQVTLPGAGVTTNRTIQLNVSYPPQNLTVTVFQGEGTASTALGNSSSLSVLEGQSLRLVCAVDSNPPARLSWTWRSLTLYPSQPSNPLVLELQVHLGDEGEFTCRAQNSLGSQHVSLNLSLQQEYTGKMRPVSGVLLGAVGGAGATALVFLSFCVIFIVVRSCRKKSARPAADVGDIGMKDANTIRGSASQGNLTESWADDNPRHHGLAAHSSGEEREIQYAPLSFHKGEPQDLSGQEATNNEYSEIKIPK

| Activity [1] | Activity [2] | Activity [3] | pKd [4] | pKd [5] | Activity [6] | Activity [7] | Compound |
| --- | --- | --- | --- | --- | --- | --- | --- |
| inactive | Active | – | – | – | – | – | CC(=O)N[C@H]1[C@H](OCCCCCCN=[N+]=[N-])O[C@H](CO)[C@@H](O[C@@H]2O[C@H](CO[C@]3(C(=O)O)C[C@H](O)[C@@H](NC(C)=O)[C@H]([C@H](O)[C@H](O)CO)O3)[C@H](O)[C@H](O[C@@H]3O[C@H](CO)[C@@H](O)[C@H](O)[C@H]3NC(C)=O)[C@H]2O)[C@@H]1O |
| – | Active | – | – | – | – | – | CC(=O)N[C@H]1[C@H](OCCCCCCN=[N+]=[N-])O[C@H](CO)[C@@H](O[C@@H]2O[C@H](CO)[C@H](O)[C@H](O[C@]3(C(=O)O)C[C@H](O)[C@@H](NC(C)=O)[C@H]([C@H](O)[C@H](O)CO)O3)[C@H]2O)[C@@H]1O[C@@H]1O[C@@H](C)[C@@H](O)[C@@H](O)[C@@H]1O |
| – | – | – | 7.31 | – | – | – | CC(=O)N[C@H]1[C@H]([C@@H](O)[C@@H](CO)O[C@]2(C(=O)O)C[C@H](O)[C@@H](NC(C)=O)[C@H]([C@@H](O)[C@@H](CO)O[C@]3(C(=O)O)C[C@H](O)[C@@H](NC(C)=O)[C@H]([C@H](O)[C@H](O)CO)O3)O2)O[C@@](O[C@H]2[C@@H](O)[C@@H](CO)O[C@@H](O[C@H]3[C@H](O)[C@@H](O)[C@H](OCCCCCCN=[N+]=[N-])O[C@@H]3CO)[C@@H]2O)(C(=O)O)C[C@@H]1O |
| Active | Active | – | – | – | Active | – | CC(=O)N[C@H]1[C@H]([C@H](O)[C@H](O)CO)O[C@@](OC[C@H]2O[C@@H](O[C@H]3[C@H](O)[C@@H](O)[C@H](OCCCCCCN=[N+]=[N-])O[C@@H]3CO)[C@H](O)[C@@H](O)[C@H]2O)(C(=O)O)C[C@@H]1O |
| – | Active | Active | – | – | inactive | – | CC(=O)N[C@H]1[C@H](OCCCCCCN=[N+]=[N-])O[C@H](CO)[C@@H](O[C@@H]2O[C@H](CO)[C@H](O)[C@H](O[C@]3(C(=O)O)C[C@H](O)[C@@H](NC(C)=O)[C@H]([C@H](O)[C@H](O)CO)O3)[C@H]2O)[C@@H]1O |
| – | Active | – | – | – | inactive | – | CC(=O)N[C@H]1[C@H]([C@H](O)[C@H](O)CO)O[C@@](O[C@H]2[C@@H](O)[C@@H](CO)O[C@@H](O[C@H]3[C@H](O)[C@@H](O)[C@H](OCCCCCCN=[N+]=[N-])O[C@@H]3CO)[C@@H]2O)(C(=O)O)C[C@@H]1O |
| inactive | – | – | – | – | – | inactive | CC(=O)N[C@H]1[C@H](OCCCCCCN=[N+]=[N-])O[C@H](CO)[C@@H](O[C@@H]2O[C@H](CO)[C@H](O)[C@H](O[C@@H]3O[C@H](CO)[C@@H](O)[C@@H](O[C@@H]4O[C@H](CO[C@]5(C(=O)O)C[C@H](O)[C@@H](NC(C)=O)[C@H]([C@H](O)[C@H](O)CO)O5)[C@H](O)[C@H](O[C@]5(C(=O)O)C[C@H](O)[C@@H](NC(C)=O)[C@H]([C@H](O)[C@H](O)CO)O5)[C@H]4O)[C@H]3NC(C)=O)[C@H]2O)[C@@H]1O |
| inactive | – | Active | 7.57 | – | Active | Active | CC(=O)N[C@H]1[C@H]([C@H](O)[C@H](O)CO)O[C@@](OC[C@H]2O[C@@H](O[C@H]3[C@H](O)[C@@H](O)[C@H](OCCCCCCN=[N+]=[N-])O[C@@H]3CO)[C@H](O)[C@@H](O[C@]3(C(=O)O)C[C@H](O)[C@@H](NC(C)=O)[C@H]([C@H](O)[C@H](O)CO)O3)[C@H]2O)(C(=O)O)C[C@@H]1O |

Continued, molecule first:

| Compound | Activity [1] | Activity [2] | Activity [3] | pKd [4] | pKd [5] | Activity [6] | Activity [7] |
| --- | --- | --- | --- | --- | --- | --- | --- |
| CC(=O)N[C@H]1[C@H]([C@@H](O)[C@@H](CO)O[C@]2(C(=O)O)C[C@H](O)[C@@H](NC(C)=O)[C@H]([C@H](O)[C@H](O)CO)O2)O[C@@](O[C@H]2[C@@H](O)[C@@H](CO)O[C@@H](O[C@H]3[C@H](O)[C@@H](O)[C@H](OCCCCCCN=[N+]=[N-])O[C@@H]3CO)[C@@H]2O)(C(=O)O)C[C@@H]1O | – | – | Active | 7.49 | 7.22 | – | – |
| CC(=O)N[C@H]1[C@H](OCCCCCCN=[N+]=[N-])O[C@H](CO)[C@@H](O[C@@H]2O[C@H](CO)[C@H](O)[C@H](O[C@]3(C(=O)O)C[C@H](O)[C@@H](NC(C)=O)[C@H]([C@@H](O)[C@@H](CO)O[C@]4(C(=O)O)C[C@H](O)[C@@H](NC(C)=O)[C@H]([C@@H](O)[C@@H](CO)O[C@]5(C(=O)O)C[C@H](O)[C@@H](NC(C)=O)[C@H]([C@H](O)[C@H](O)CO)O5)O4)O3)[C@H]2O)[C@@H]1O | – | – | – | 7.27 | – | – | – |
| CC(=O)N[C@H]1[C@H](OCCCCCCN=[N+]=[N-])O[C@H](CO)[C@@H](O[C@@H]2O[C@H](CO)[C@H](O)[C@H](O[C@@H]3O[C@H](CO)[C@@H](O)[C@@H](O[C@@H]4O[C@H](CO)[C@H](O)[C@H](O[C@@H]5O[C@H](CO)[C@@H](O)[C@@H](O[C@@H]6O[C@H](CO[C@]7(C(=O)O)C[C@H](O)[C@@H](NC(C)=O)[C@H]([C@H](O)[C@H](O)CO)O7)[C@H](O)[C@H](O)[C@H]6O)[C@H]5NC(C)=O)[C@H]4O)[C@H]3NC(C)=O)[C@H]2O)[C@@H]1O | Active | Active | – | – | – | inactive | – |
| CC(=O)N[C@H]1[C@H](OCCCCCCN=[N+]=[N-])O[C@H](CO)[C@@H](O[C@@H]2O[C@H](CO[C@]3(C(=O)O)C[C@H](O)[C@@H](NC(C)=O)[C@H]([C@H](O)[C@H](O)CO)O3)[C@H](O)[C@H](O[C@]3(C(=O)O)C[C@H](O)[C@@H](NC(C)=O)[C@H]([C@H](O)[C@H](O)CO)O3)[C@H]2O)[C@@H]1O | inactive | Active | Active | 7.41 | – | Active | Active |
| CC(=O)N[C@H]1[C@H](OCCCCCCN=[N+]=[N-])O[C@H](CO)[C@@H](O[C@@H]2O[C@H](CO)[C@H](O)[C@H](O[C@@H]3O[C@H](CO)[C@@H](O)[C@@H](O[C@@H]4O[C@H](CO[C@]5(C(=O)O)C[C@H](O)[C@@H](NC(C)=O)[C@H]([C@H](O)[C@H](O)CO)O5)[C@H](O)[C@H](O)[C@H]4O)[C@H]3NC(C)=O)[C@H]2O)[C@@H]1O | Active | Active | – | – | – | inactive | – |
| CC(=O)N[C@H]1[C@H](OCCCCCCN=[N+]=[N-])O[C@H](CO)[C@@H](O[C@@H]2O[C@H](CO)[C@H](O)[C@H](O[C@]3(C(=O)O)C[C@H](O)[C@@H](NC(C)=O)[C@H]([C@@H](O)[C@@H](CO)O[C@]4(C(=O)O)C[C@H](O)[C@@H](NC(C)=O)[C@H]([C@H](O)[C@H](O)CO)O4)O3)[C@H]2O)[C@@H]1O | – | – | Active | 7.36 | – | – | – |
| CC(=O)N[C@H]1[C@H](OCCCCCCN=[N+]=[N-])O[C@H](CO)[C@@H](O[C@@H]2O[C@H](CO)[C@H](O)[C@H](O[C@@H]3O[C@H](CO)[C@@H](O[C@@H]4O[C@H](CO)[C@H](O)[C@H](O[C@]5(C(=O)O)C[C@H](O)[C@@H](NC(C)=O)[C@H]([C@@H](O)[C@@H](CO)O[C@]6(C(=O)O)C[C@H](O)[C@@H](NC(C)=O)[C@H]([C@H](O)[C@H](O)CO)O6)O5)[C@H]4O)[C@H](O)[C@H]3NC(C)=O)[C@H]2O)[C@@H]1O | – | – | – | – | – | inactive | – |
